Structures are written as SMILES. Some results are limits rather than exact numbers.

The target in test [1] is Serine/threonine-protein kinase B-raf (Homo sapiens, UniProt P15056). Nature of the test: Inhibition of BRAF in human HeLa cells lysate pre incubated for 15 mins followed by ATP acyl phosphate probe addition and measured after 10 mins by LC-MS/MS analysis. The test is classed as subcellular. An outline of the steps: (§1)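 KiNativ-type profiling in HeLa lysate (5 mg/mL total protein). Lysate preincubated 15 min with inhibitor at 50, 10, 2, 0.8 or 0 μM, then ATP or ADP acylphosphate probe added (5 μM final) for 10 min. Reaction stopped with urea and analysed by targeted MS, using up to four fragment ions per kinase peptide-probe conjugate. % inhibition calculated against untreated lysate. Duplicate reactions.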

Test [2] has as its target Tyrosine-protein kinase ABL (Homo sapiens, UniProt P00519+P42684). Nature of the test: Inhibition of ABL1/2 in human HeLa cells lysate at 10 uM pre incubated for 15 mins followed by ATP acyl phosphate probe addition and measured after 10 mins by LC-MS/MS analysis relative to control. The settings on record: time 25.0 min. The test is classed as subcellular. A digest of the protocol:
(§2)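 HeLa cell lysates (5 mg/mL total protein) were preincubated with inhibitor at 0, 0.8, 2, 10 or 50 μM for 15 min. ATP or ADP acylphosphate probe was then added (5 μM final) for 10 min, and reactions were stopped with urea. Up to four fragment ions per kinase probe-peptide were quantified by targeted MS. % inhibition was taken relative to untreated lysate. Run in duplicate.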

In test [3] the target is Serine/threonine-protein kinase/endoribonuclease IRE1 (Homo sapiens, UniProt O75460). As to the kind of experiment: Inhibition of IRE1 in human HeLa cells lysate at 10 uM pre incubated for 15 mins followed by ADP acyl phosphate probe addition and measured after 10 mins by LC-MS/MS analysis relative to control. The test is classed as subcellular. The following applies: time 25.0 min.

The target of test [4] is Calcium/calmodulin-dependent protein kinase type II subunit delta (Homo sapiens, UniProt Q13557). Nature of the test: Inhibition of CAMK2d in human HeLa cells lysate at 2 uM pre incubated for 15 mins followed by ATP acyl phosphate probe addition and measured after 10 mins by LC-MS/MS analysis relative to control. The test is classed as subcellular. The settings on record: time 25.0 min. An outline of the steps:
as §1

Test [5] concerns the target Serine/threonine-protein kinase Aurora (Homo sapiens, UniProt Q96GD4+Q9UQB9+O14965). As to the kind of experiment: Inhibition of AurA/AurB/AurC in human HeLa cells lysate at 10 uM pre incubated for 15 mins followed by ATP acyl phosphate probe addition and measured after 10 mins by LC-MS/MS analysis relative to control. It counts as subcellular. The following applies: time 25.0 min. An outline of the steps: as §1

The target in test [6] is Tyrosine-protein kinase CSK (Homo sapiens, UniProt P41240). As to the kind of experiment: Inhibition of CSK in human HeLa cells lysate at 10 uM pre incubated for 15 mins followed by ATP acyl phosphate probe addition and measured after 10 mins by LC-MS/MS analysis relative to control. It counts as subcellular. The following applies: time 25.0 min.
A short description of test [7]: Inhibition of PKD1/2 in human HeLa cells lysate at 2 uM pre incubated for 15 mins followed by ATP acyl phosphate probe addition and measured after 10 mins by LC-MS/MS analysis relative to control. The following applies: 25 min, condition cancer.
Test [8] has as its target T1, Phosphatidylinositol 5-phosphate 4-kinase type-2 gamma (Homo sapiens) (UniProt Q8TBX8).
T1 sequence (whole entry): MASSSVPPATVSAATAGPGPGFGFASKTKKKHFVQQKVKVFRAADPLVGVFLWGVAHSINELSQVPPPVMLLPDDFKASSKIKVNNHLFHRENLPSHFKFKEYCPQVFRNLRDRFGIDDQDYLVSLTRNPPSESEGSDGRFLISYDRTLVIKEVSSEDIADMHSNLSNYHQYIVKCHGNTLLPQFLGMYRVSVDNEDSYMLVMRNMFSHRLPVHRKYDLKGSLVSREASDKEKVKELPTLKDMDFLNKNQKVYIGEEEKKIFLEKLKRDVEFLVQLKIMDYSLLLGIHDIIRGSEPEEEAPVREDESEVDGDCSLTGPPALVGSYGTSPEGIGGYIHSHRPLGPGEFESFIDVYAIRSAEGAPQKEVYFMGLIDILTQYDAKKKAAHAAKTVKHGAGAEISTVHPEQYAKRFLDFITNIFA
Nature of the test: Inhibition of PIP5K2C LIP1 site in human HeLa cells lysate at 50 uM pre incubated for 15 mins followed by ATP acyl phosphate probe addition and measured after 10 mins by LC-MS/MS analysis relative to control. The test is classed as subcellular. The settings on record: time 25.0 min.

Test [9] can be described thus: Inhibition of MSK1/2 in human HeLa cells lysate at 50 uM pre incubated for 15 mins followed by ADP acyl phosphate probe addition and measured after 10 mins by LC-MS/MS analysis relative to control. The following applies: 25 min, condition cancer.
The target of test [10] is Ribosomal protein S6 kinase alpha-3 (Homo sapiens, UniProt P51812). Nature of the test: Inhibition of RSK2 domain 1 active form in human HeLa cells lysate at 10 uM pre incubated for 15 mins followed by ATP acyl phosphate probe addition and measured after 10 mins by LC-MS/MS analysis relative to control. The following applies: time 25.0 min. The test is classed as subcellular.

The target in test [11] is T2, Serine/threonine-protein kinase 3 (Homo sapiens) (UniProt Q13188).
T2 sequence (whole entry): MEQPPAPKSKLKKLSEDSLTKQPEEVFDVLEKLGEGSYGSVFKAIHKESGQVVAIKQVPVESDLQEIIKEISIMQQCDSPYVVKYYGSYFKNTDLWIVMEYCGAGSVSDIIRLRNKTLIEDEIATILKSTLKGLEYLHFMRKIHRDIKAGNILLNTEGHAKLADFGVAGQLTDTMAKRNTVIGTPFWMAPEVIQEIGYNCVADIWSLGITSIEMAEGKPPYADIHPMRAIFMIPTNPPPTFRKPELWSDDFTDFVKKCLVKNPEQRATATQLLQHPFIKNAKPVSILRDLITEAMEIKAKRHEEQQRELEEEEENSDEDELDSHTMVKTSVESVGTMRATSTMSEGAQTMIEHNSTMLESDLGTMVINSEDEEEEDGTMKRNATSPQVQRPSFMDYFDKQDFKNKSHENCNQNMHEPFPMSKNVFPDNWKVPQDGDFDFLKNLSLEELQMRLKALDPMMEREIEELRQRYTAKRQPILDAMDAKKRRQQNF
Nature of the test: Inhibition of MST2 in human HeLa cells lysate at 10 uM pre incubated for 15 mins followed by ADP acyl phosphate probe addition and measured after 10 mins by LC-MS/MS analysis relative to control. The test is classed as subcellular. The settings on record: time 25.0 min.

The target in test [12] is PAN2-PAN3 deadenylation complex subunit PAN3 (Homo sapiens, UniProt Q58A45). As to the kind of experiment: Inhibition of PAN3 in human HeLa cells lysate pre incubated for 15 mins followed by ADP acyl phosphate probe addition and measured after 10 mins by LC-MS/MS analysis. The test is classed as subcellular.
Test [13] deals with MAP/microtubule affinity-regulating kinase 3 (Homo sapiens, UniProt P27448). As to the kind of experiment: Inhibition of MARK3 in human HeLa cells lysate pre incubated for 15 mins followed by ADP acyl phosphate probe addition and measured after 10 mins by LC-MS/MS analysis. It counts as subcellular.
Test [14] deals with Macrophage-stimulating protein receptor (Homo sapiens, UniProt Q04912). As to the kind of experiment: Inhibition of RON in human HeLa cells lysate at 2 uM pre incubated for 15 mins followed by ADP acyl phosphate probe addition and measured after 10 mins by LC-MS/MS analysis relative to control. The following applies: time 25.0 min. It counts as subcellular.
The target in the next test is Activated CDC42 kinase 1 (Homo sapiens, UniProt Q07912). Nature of the test: Inhibition of ACK1 in human HeLa cells lysate at 50 uM pre incubated for 15 mins followed by ADP acyl phosphate probe addition and measured after 10 mins by LC-MS/MS analysis relative to control. The test is classed as subcellular. The following applies: time 25.0 min. An outline of the steps: as §2

Chain of PAN2-PAN3 deadenylation complex subunit PAN3 (Q58A45 whole entry, one chain of several): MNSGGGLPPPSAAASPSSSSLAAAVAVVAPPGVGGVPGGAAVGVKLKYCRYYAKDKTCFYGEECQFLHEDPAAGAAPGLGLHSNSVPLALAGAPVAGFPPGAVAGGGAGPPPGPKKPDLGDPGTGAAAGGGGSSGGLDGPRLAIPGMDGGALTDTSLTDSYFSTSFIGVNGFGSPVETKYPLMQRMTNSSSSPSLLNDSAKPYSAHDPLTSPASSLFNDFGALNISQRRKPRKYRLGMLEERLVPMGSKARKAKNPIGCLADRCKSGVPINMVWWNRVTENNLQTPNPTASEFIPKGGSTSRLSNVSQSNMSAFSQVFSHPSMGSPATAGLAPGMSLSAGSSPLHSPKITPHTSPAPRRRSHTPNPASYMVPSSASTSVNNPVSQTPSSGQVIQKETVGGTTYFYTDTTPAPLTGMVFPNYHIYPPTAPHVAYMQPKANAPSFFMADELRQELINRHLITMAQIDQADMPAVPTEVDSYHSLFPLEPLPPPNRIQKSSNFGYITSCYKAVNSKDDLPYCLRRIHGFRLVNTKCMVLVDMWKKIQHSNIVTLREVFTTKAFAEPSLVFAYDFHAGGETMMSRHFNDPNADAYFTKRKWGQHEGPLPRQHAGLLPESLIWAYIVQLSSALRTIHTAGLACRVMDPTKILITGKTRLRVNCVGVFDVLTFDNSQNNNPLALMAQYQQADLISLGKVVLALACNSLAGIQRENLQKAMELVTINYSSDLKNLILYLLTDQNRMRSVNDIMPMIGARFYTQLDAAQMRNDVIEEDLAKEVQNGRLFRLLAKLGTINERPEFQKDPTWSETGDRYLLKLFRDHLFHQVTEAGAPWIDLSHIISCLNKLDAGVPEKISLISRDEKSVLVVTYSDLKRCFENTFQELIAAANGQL
Chain of MAP/microtubule affinity-regulating kinase 3 (P27448 whole entry): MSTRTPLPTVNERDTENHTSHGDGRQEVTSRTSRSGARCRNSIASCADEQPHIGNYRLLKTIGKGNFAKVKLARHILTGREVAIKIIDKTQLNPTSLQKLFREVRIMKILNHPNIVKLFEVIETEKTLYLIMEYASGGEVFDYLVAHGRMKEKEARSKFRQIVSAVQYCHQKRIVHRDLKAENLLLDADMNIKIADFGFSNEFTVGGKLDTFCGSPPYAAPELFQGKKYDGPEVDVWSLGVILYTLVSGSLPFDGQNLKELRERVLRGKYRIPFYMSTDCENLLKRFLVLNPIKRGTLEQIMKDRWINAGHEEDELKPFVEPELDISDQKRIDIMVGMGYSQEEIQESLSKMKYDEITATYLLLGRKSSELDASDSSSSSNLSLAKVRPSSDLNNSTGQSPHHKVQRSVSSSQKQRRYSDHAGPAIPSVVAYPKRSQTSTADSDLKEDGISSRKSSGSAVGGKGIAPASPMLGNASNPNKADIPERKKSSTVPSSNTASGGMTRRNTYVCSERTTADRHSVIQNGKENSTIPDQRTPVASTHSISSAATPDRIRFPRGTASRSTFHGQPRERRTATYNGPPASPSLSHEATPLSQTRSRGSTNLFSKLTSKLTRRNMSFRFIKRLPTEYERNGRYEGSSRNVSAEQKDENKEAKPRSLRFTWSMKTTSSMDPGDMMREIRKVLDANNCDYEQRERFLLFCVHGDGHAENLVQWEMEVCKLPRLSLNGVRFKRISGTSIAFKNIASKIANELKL
Chain of Serine/threonine-protein kinase Aurora (O14965 whole entry, looked up): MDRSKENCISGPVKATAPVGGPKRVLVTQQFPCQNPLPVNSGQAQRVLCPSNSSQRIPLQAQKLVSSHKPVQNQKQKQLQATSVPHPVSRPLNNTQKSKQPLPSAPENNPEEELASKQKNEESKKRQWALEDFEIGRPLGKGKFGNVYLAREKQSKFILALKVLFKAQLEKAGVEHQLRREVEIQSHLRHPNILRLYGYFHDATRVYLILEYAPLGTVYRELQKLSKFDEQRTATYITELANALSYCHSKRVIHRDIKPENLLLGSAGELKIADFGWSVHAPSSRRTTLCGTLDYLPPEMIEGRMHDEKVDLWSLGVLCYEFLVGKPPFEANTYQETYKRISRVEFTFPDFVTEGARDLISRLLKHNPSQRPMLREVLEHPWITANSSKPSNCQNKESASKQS
Chain of Serine/threonine-protein kinase Aurora (Q96GD4 whole entry, looked up): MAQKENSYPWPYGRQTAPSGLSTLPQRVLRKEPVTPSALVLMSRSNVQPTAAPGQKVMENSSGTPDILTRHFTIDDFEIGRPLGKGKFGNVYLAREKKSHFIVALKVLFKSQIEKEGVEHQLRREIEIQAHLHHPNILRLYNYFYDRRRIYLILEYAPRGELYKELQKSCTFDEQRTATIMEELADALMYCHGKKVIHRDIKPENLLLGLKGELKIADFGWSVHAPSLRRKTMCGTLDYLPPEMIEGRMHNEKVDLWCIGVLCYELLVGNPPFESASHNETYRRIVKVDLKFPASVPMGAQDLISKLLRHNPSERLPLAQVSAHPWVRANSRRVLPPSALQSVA
Chain of Serine/threonine-protein kinase Aurora (Q9UQB9 whole entry, looked up): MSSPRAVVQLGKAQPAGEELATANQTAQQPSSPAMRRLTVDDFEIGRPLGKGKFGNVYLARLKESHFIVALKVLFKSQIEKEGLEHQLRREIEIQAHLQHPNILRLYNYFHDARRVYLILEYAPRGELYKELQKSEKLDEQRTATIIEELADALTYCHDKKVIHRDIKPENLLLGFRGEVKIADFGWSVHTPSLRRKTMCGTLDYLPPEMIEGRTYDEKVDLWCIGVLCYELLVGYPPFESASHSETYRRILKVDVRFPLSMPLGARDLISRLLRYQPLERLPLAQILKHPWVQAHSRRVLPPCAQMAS
Chain of Tyrosine-protein kinase CSK (P41240 2-450 limits assumed): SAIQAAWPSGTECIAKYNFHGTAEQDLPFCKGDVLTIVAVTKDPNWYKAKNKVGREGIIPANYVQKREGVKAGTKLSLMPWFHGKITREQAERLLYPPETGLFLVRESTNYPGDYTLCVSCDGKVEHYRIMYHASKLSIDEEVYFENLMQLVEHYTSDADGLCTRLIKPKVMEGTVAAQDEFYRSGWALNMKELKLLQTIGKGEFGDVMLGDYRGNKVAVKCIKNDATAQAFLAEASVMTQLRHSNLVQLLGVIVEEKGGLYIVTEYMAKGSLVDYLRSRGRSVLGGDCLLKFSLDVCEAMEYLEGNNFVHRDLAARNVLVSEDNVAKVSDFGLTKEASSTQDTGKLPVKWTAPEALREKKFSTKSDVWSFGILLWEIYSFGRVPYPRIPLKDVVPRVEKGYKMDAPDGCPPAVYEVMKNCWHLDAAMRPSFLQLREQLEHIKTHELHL
Chain of Calcium/calmodulin-dependent protein kinase type II subunit delta (Q13557 whole entry): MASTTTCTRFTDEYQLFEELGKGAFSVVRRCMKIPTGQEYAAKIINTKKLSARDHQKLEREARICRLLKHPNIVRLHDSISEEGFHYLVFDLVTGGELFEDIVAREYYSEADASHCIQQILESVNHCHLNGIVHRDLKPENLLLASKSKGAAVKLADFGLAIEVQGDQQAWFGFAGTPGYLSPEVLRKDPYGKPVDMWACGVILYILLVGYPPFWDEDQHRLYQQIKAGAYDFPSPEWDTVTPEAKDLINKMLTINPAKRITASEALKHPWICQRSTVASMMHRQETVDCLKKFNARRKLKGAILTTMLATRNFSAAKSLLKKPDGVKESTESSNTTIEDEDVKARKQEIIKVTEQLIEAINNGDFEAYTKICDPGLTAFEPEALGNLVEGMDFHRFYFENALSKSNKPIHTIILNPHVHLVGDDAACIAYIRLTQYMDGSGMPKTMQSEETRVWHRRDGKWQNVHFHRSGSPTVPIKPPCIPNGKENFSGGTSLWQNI
Chain of Ribosomal protein S6 kinase alpha-3 (P51812 whole entry, the tested form may be a part): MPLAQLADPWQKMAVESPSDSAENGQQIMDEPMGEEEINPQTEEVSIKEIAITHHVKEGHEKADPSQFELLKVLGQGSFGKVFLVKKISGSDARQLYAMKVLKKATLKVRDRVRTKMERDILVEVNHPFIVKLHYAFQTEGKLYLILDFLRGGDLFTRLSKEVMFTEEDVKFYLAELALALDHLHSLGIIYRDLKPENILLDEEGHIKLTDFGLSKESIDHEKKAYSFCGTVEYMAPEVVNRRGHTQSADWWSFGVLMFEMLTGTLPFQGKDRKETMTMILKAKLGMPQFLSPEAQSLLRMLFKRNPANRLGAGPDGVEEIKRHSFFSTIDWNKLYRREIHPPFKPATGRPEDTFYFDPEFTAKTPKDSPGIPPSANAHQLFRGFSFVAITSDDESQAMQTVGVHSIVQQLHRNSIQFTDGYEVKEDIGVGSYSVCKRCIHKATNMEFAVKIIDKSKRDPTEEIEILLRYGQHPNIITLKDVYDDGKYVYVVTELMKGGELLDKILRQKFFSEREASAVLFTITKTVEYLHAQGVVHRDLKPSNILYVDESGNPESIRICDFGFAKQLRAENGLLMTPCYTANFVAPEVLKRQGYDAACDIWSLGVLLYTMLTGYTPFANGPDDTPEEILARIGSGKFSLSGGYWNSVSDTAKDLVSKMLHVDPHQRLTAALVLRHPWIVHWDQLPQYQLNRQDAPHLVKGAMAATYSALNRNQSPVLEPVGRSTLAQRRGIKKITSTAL

As to `CCOc1cc(N2CCC(O)CC2)ccc1Nc1ncc2c(n1)N(C)c1ccccc1C(=O)N2C`, the concentration for half-maximal inhibition (IC50) in test [1], in [12] and in [13] was above 50 µM throughout. The inhibition in test [2] was 1.7%; in [3], 15.6%; in test [4] it was -1.1%; in [5], -7.7%; in test [6] it was -3.4%; in test [8] it was 9.9%. Moreover, the inhibition is -6.5% in test [10], 23.5% in [11], 23.7% in test [14] and 71.5% against Activated CDC42 kinase 1. In addition, the inhibition at 2 µM in test [7] came out at 27.1%. Further, the inhibition at 50 µM in test [9] is 10%.

The values are drawn from ChEMBL document CHEMBL5661979, “Pharmacological inhibition of BMK1 suppresses tumor growth through promyelocytic leukemia protein” (Cancer Cell, 2010).
